Laboratory results: ChEMBL document CHEMBL1149883, “alpha-Glucosidase inhibitory activity of triterpenoids from Cichorium intybus” (J Nat Prod, 2008)
Activity calls are given as the source filed them. No cut-off for these calls is given here.

Molecular target: not listed separately
Experiment: (§1) Inhibition of Saccharomyces sp. alpha-glucosidase
Method in brief: (§2)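 Read spectrophotometrically at pH 6.9 and 37 °C in 50 mM sodium phosphate buffer with 100 mM NaCl. Substrate was 0.5 mM p-nitrophenyl α-D-glucopyranoside, and enzyme was 250 m units/mL. The rise in absorbance at 400 nm from PNP-G hydrolysis was followed continuously. 1-Deoxynojirimycin (0.425 mM) and acarbose (0.78 mM) served as positive controls. Modified from Oki et al.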

Q: Which IC50 does the source give for `C=C1[C@H](OC(C)=O)C[C@]2(C)CC[C@]3(C)[C@H](CC[C@@H]4[C@@]5(C)CC[C@H](OC(C)=O)C(C)(C)[C@@H]5CC[C@]43C)[C@H]2[C@H]1C` here?
A: The IC50 was 10 µM.

Q: With `OC[C@H]1NC[C@H](O)[C@@H](O)[C@@H]1O` [DUVOGLUSTAT] as the molecule, how does the IC50 read?
A: The IC50 was 425 µM.

Q: With `COc1cc(C(=O)O)ccc1O` [VANILLIC ACID] as the molecule, how does the IC50 read?
A: Its IC50 is 69 µM.

Q: For `C[C@H]1C(=O)CC[C@@H]2[C@]1(C)CC[C@H]1[C@@]2(C)CC[C@@]2(C)[C@@H]3CC(C)(C)CC[C@]3(C)CC[C@]12C` [FRIEDELINE], which IC50 is on record?
A: The IC50 was 321 µM.

Q: For `C=C1[C@H](O)C[C@]2(C)CC[C@]3(C)[C@H](CC[C@@H]4[C@@]5(C)CC[C@H](O)C(C)(C)[C@@H]5CC[C@]43C)[C@H]2[C@H]1C`, which IC50 is on record?
A: The IC50 was 51.9 µM.

Test system: Saccharomyces sp.
Experiment: as §1
Method in brief: as §2

Q: With `C=C(C)[C@@H]1CC[C@]2(C(=O)O)CC[C@]3(C)[C@H](CC[C@@H]4[C@@]5(C)CC[C@H](O)C(C)(C)[C@@H]5CC[C@]43C)[C@@H]12` as the molecule, how does the Activity read?
A: Its Activity is “inactive”.

Q: With `C=C(C)[C@@H]1CC[C@]2(C=O)CC[C@]3(C)[C@H](CC[C@@H]4[C@@]5(C)CC[C@H](O)C(C)(C)[C@@H]5CC[C@]43C)[C@@H]12` as the molecule, how does the Activity read?
A: The Activity was “inactive”.

Q: Which Activity does the source give for `COc1cc(C(=O)O)cc(OC)c1O` here?
A: Its Activity is “inactive”.

Q: For `C=C1[C@@H]2CC[C@@]3(C)[C@@H](c4ccoc4)OC(=O)C[C@@]13O[C@H]1CC(=O)C(C)(C)[C@H](C(O)C(=O)OC)[C@]12C` (stereo not given in full), which Activity is on record?
A: Its Activity is “inactive”.

Q: Which Activity does the source give for `O=c1ccc2cc(O)c(O)cc2o1` here?
A: Its Activity is “inactive”.

Q: Which Activity does the source give for `C=C(C)[C@@H]1CC[C@]2(C)CC[C@]3(C)[C@H](CC[C@@H]4[C@@]5(C)CC[C@H](O)C(C)(C)[C@@H]5CC[C@]43C)[C@@H]12` here?
A: Its Activity is “inactive”.

Q: Which Activity does the source give for `C=C(C)[C@@H]1CC[C@]2(CO)CC[C@]3(C)[C@H](CC[C@@H]4[C@@]5(C)CC[C@H](O)C(C)(C)[C@@H]5CC[C@]43C)[C@@H]12` here?
A: Its Activity is “inactive”.

Q: For `CC[C@H](/C=C/[C@@H](C)[C@H]1CC[C@H]2[C@@H]3CC=C4C[C@@H](O)CC[C@]4(C)[C@H]3CC[C@]12C)C(C)C`, which Activity is on record?
A: The Activity was “inactive”.

Q: Which Activity does the source give for `CC[C@H](CC[C@@H](C)[C@H]1CC[C@H]2[C@@H]3CC=C4C[C@@H](O)CC[C@]4(C)[C@H]3CC[C@]12C)C(C)C` here?
A: Its Activity is “inactive”.

Q: Which Activity does the source give for `CO[C@H]1O[C@H](CO)[C@H](O)[C@H](O)[C@H]1O` here?
A: Its Activity is “inactive”.
